G6PDH CS – inhibits Leuconostoc G6PDH, flagging false hits in G6PDH-based assays; hit rate 0.12% among 200,000; inhibition, % at 5 µM; Purified L. mesenteroides G6PDH, diaphorase/resazurin coupled fluorescence, 45 min; in the data active = inhibition above about 50%
PfGluPho inh – PfG6PD (Plasmodium falciparum) enzyme inhibition; inhibition, % at 20 µM; hit rate 0.78% among 350,000; PfGluPho enzyme, NADPH resazurin-diaphorase fluorescence;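 active = inhibition reaching at least a set limit at 20 µM in the primary screen, cut at about 59% in these data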;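 also: 0% = DMSO wells with substrate and 100% = DMSO wells lacking glucose-6-phosphate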
Diaph inh CS – counter-screen for diaphorase-based assays: diaphorase inhibitors and chemical oxidizers | diaphorase resazurin-to-resorufin fluorescence, NADH, 16 min; bacterial (C. kluyveri) enzyme, not human | inhibition, % at 20 µM | hit rate 0.69% among 190,000;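 active = primary screen inhibition at 20 µM above a set limit, cut at about 50% in these data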;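 also: plate controls were DMSO with full reaction for no effect and wells lacking NADH for full effect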
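material = Clostridium kluyveri diaphorase enzyme | amount = 0.14 U/mL diaphorase, enzyme working solution | schedule = incubation 16 min, room temperature | detection = fluorescence of resorufin formed from resazurin, Ex 544/Em 590 nm | benchmarks = positive control minus NADH, DMSO neutral control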
HKDC1 inhibitor – inhibitors of human hexokinase HKDC1; hit rate 0.16% among 340,000; Q2TB90; inhibition, % at 20 µM; recombinant HKDC1, G6PDH/diaphorase resazurin coupled fluorescence;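 active = inhibition above about 35% when tested at 20 µM, limit read from the data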;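 also: plate controls were DMSO wells with enzyme for no effect and DMSO wells lacking enzyme for full effect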
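Test system: recombinant HKDC1 (HK5) hexokinase enzyme, produced in-house; Amount: enzyme 5 µg/mL final; Buffer or medium: Tris pH 8.0 buffer with MgCl2, Tween-20, BSA, BME; Reagent: glucose and ATP substrates; Doses: 20 µM test compound, 1% DMSO; Incubation: 90 min reaction incubation at room temperature, dark; Detection: resorufin fluorescence at 613 nm.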
Diaphorase act – activates diaphorase or chemically reduces, flagging diaphorase assay artifacts. hit rate 0.005% among 190,000. Diaphorase/resazurin coupled assay, resorufin fluorescence, 16 min; hits give high values; 1 = vehicle wells, 0 = NADH-free wells. activation factor at 20 µM. AID 1229;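 active = diaphorase activity raised at least twofold by the compound at 20 µM; inactive = activation factor below 2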
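Assay system: Purified diaphorase enzyme from Clostridium kluyveri | Amount: Enzyme 0.07 U/mL final | Dosing: Compound 20 µM once, DMSO 1% | Timing: 16 min reaction at room temperature | Detection: Fluorescence, excitation 544 nm and emission 590 nm | Evaluation: Higher resorufin formation from activation or reduction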
An asterisk follows results filed as active; · = no result given. This is a sample that favours compounds with a hit; in the whole collection about 1.3% have one here.

SMILES	G6PDH CS	PfGluPho inh	Diaph inh CS	HKDC1 inhibitor	Diaphorase act
Cc1cccc(NC(=O)CCC(=O)OCC(=O)c2ccc(Oc3ccc([N+](=O)[O-])cc3)cc2)c1	-2	-1	67*	5	0.3
COC(=O)c1cc(C(=O)N2CCc3ccccc32)cc([N+](=O)[O-])c1	·	-13	·	-2	·
COc1cc2ccc(C(C)=NNC(N)=S)cc2cc1OC	·	9	·	·	·
CCOC(=O)CNC1CC(=O)N(c2ccc(Br)cc2)C1=O (stereo not drawn)	·	-1	·	1	·
C=CCOC(=O)C1=C[C@H](c2ccc(Br)cc2)[C@@H](CCCO)[C@H](OCC)O1	9	9	55*	1	0.4
Cc1cccc(C(=O)N2CCC(N3CCC(C(=O)N4CCOCC4)CC3)CC2)c1	·	-3	·	-7	·
COc1cccc(NC(=O)C2CCN(S(=O)(=O)c3ccc4c(c3)C(C)(C)C(=O)N4C)CC2)c1	·	13	·	-1	·
CC(=C/c1ccccc1)/C=N/n1c(-c2ccncc2)n[nH]c1=S	9	10	66*	-3	0.3
CCOc1cc2c(C#N)c(N3CCOCC3)nc(N)c2c(N)n1	18	-10	64*	6	0.4
OCC1OC(Oc2cccc3ccccc23)C(O)C(O)C1O (stereo not drawn)	·	-1	·	-1	·
COc1cccc(CN(C)C(=O)c2ccc(S(=O)(=O)Nc3cccc(C)c3C)cc2)c1OC	·	-11	·	·	·
O=C(Nc1ccc(F)cc1F)c1cc(Cl)sc1Cl	·	11	·	-5	·
Cc1ccc(N2C(=O)CC(N3CCN(c4ccc(F)cc4)CC3)C2=O)c(C)c1 (stereo not drawn)	·	3	·	2	·
Cc1ccc(-n2c(O)c(C=Nc3ccccc3-c3n[nH]c(=S)[nH]c3=O)c3ccccc3c2=O)c(C)c1	-1	35	72*	0	0.3
Cn1cc([N+](=O)[O-])c(C(=O)Nc2ccc(-c3nc4ccccc4[nH]3)cc2)n1	3	3	20	-4	0.8
O=C(/C=C/c1ccc(Br)o1)OCc1nc2ccsc2c(=O)[nH]1	·	48	·	58*	·
COc1ccc(CCNC(=O)c2cccnc2Cl)cc1OC	·	2	·	1	·
O=C1/C(=C/c2ccc(N3CCOCC3)o2)SC(=Nc2ccccc2)N1CCc1c[nH]c2ccccc12	-1	77*	16	10	0.8
Cc1ccc2c(c1)C1C=CCC1C(C(=O)O)N2 (stereo not drawn)	2	·	63*	·	0.4
CCN1C/C(=C\c2cccc([N+](=O)[O-])c2)C(=O)/C(=C/c2cccc([N+](=O)[O-])c2)C1	4	38	2	43*	1
COc1cccc(/C=N/Nc2nc3ccccc3n3cnnc23)c1O	-21	15	66*	-2	0.3
COc1ccc2nc3cccc(OC)c3nc2c1	51*	55	23	8	0.8
CCc1cccc2c(C(=O)CN3C(=O)N(C)C4(CCCCC4)C3=O)c[nH]c12	·	6	·	1	·
CCOC(=O)CC[C@H](NC(=O)Cn1cnc(C(=O)Nc2ccc(C)c(C)c2)n1)C(=O)OCC	·	-13	·	6	·
O=C(C#Cc1ccccc1)c1cccc([N+](=O)[O-])c1	2	43	14	37*	0.9
SMILES	G6PDH CS	PfGluPho inh	Diaph inh CS	HKDC1 inhibitor	Diaphorase act
Cc1cccc(-n2nc(C)c3c(C(=O)O)cc(-c4cccs4)nc32)c1	5	-20	52*	-3	0.5
Cc1nc2ccccc2n1CCc1nc2c3ccccc3nc(=S)n2[nH]1	-1	19	89*	4	0.1
C=CCNc1nc(NCc2ccccc2)c(C#N)c2c1CN(C)CC2	12	57	63*	10	0.4
O=C(CSc1ccc(-c2ccco2)nn1)c1cccc([N+](=O)[O-])c1	5	17	63*	-12	0.4
CCNCc1ccccc1OCc1ccccc1	5	-21	-2	6	1
CCOc1cc(/C=C2\N=C(SC)SC2=O)cc([N+](=O)[O-])c1OC(C)=O	6	3	81*	13	0.2
Cc1cc(O)c(C(C)C)cc1NC(=O)Nc1ccc([N+](=O)[O-])cc1	·	23	·	8	·
CCC(C)n1c(=S)[nH]c2c(sc3ccc([N+](=O)[O-])cc32)c1=O (stereo not drawn)	-8	-2	62*	-1	0.4
CCC(=O)N(C)C[C@@H]1Oc2ncc(Br)cc2C(=O)N([C@@H](C)CO)C[C@H]1C	·	4	·	·	·
COc1ccc(CN2CCN(S(=O)(=O)c3ccc(NC(C)=O)cc3)CC2)cc1OC	8	7	12	-7	0.9
O=[N+]([O-])c1cc(O)c2ncccc2c1	43	55	52*	10	0.5
CCCN(CC1CC1)c1nc(N)c2c(N)nc(OC)cc2c1C#N	28	17	52*	22	0.5
CCCCOc1cccc(C(=O)NC(=S)Nc2ccc(Cl)c(C(=O)O)c2)c1	1	-7	62*	-13	0.4
O=c1[nH]nc(Sc2ccccc2)c(=S)[nH]1	·	-1	·	·	·
COc1ccc(S(=O)(=O)N2CCN(Cc3cc(OC)c(OC)cc3OC)CC2)cc1	·	3	·	2	·
Cc1c(C=C(C#N)c2ccc([N+](=O)[O-])cc2)c(=O)n(-c2ccccc2)n1C	·	-11	·	11	·
CC1(CC(=O)N/N=C/c2cc([N+](=O)[O-])c(O)cc2O)OCCO1	-7	-23	60*	-10	0.4
CCOC(=O)c1ccccc1NC(=O)c1ccc2nccnc2c1	2	1	55*	-2	0.5
COc1cccc2c1NC(C(=O)O)C1CC=CC21 (stereo not drawn)	12	11	93*	12	0.1
CC(=O)c1c(NC(=O)c2ccccc2)[nH]c(-c2ccccc2)nc1=S	-2	1	67*	-9	0.3
COc1cccc(CN(C)CCCn2cnc(C(=O)Nc3ccc(C)c(C)c3)n2)c1	·	2	·	-7	·
O=C1NC(=O)/C(=C\c2ccc(O)cc2O)S1	28	-1	82*	4	0.2
COc1cc(N2C(=O)C=CC2=O)c(OC)cc1Cl	·	72*	·	-6	·
C[C@@H]1CN([C@H](C)CO)C(=O)CCCn2nncc2CO[C@H]1CN(C)Cc1ccccc1	·	-11	·	·	·
CCCCN1C(=O)C(CC(=O)NCCc2ccccn2)CC(C(=O)N(CC)CC)=C1C (stereo not drawn)	·	4	·	·	·
COc1ccc(S(=O)(=O)N2CCCOC2CNC(=O)C(=O)NCc2ccccc2C)cc1 (stereo not drawn)	·	8	·	·	·
CC(C)(C)C1N=C(c2ccc3ccccc3c2)OC1=O (stereo not drawn)	·	8	·	0	·
CCOc1c(OC(C)=O)ccc(/C=C2\N=C(SCC)SC2=O)c1[N+](=O)[O-]	0	21	18	15	0.8

Compound activity deposited in PubChem by Sanford-Burnham Center for Chemical Genomics.
